Structures are written as SMILES. Several values for one entry are separate records, joined by “and”; a condition that tells them apart may be missing. Identical values can stand only once. Some results are limits rather than exact numbers.

Data set [1] concerns NCI-H460. Kind of data set: Cytotoxicity against human H460 cells after 72 hrs by alamar blue assay. The format is functional, cell-based. The settings on record: Homo sapiens, NCI-H460, 72 h. Summed up: (§1)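 Cells seeded at 4 × 10³ per well and grown 24 h. Compounds dissolved in DMSO and diluted in medium to final concentrations, then incubated 72 h at 37 °C, 5% CO₂. Viable cells read by AlamarBlue; IC₅₀ taken as the concentration giving 50% growth inhibition.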
A general note: Alamar Blue is a resazurin reagent that responds to reducing activity.

Data set [2] is described as follows: Ratio of IC50 for mouse bone marrow cell to IC50 for human bone marrow cell. The format is cell-based. To be noted: bone marrow cells. Summed up: (§2)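 CFU-GM colony assay in triplicate at 2 × 10⁴ cells per culture, using thawed normal human bone marrow or fresh mouse femoral marrow. Colonies were scored after 16-18 days. The IC50 or IC90 from each species gave the mouse/human ratio.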

Data set [3] is described as follows: Cytotoxicity against human bone marrow cell by CFU-GM assay. It is filed as cell-based. To be noted: for IC50: Homo sapiens, Bone marrow cell; for IC90: human, bone marrow cells.
A short description of data set [4]: Ratio of IC90 for mouse bone marrow cell to IC90 for human bone marrow cell. The format is ADME, cell-based. The settings on record: bone marrow cells. The procedure, abridged:
as §2

Data set [5] in a line: Cytotoxicity against mouse bone marrow cell by CFU-GM assay. The format is cell-based. Summed up: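 CFU-GM colony assay on normal human bone marrow (thawed) or mouse femoral marrow (freshly extracted). Human colonies scored after 16-18 days. IC₅₀ taken from triplicate assays.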
Data set [6] relates to H69AR. Kind of data set: Cytotoxicity against human H69AR cells overexpressing MRP1 after 72 hrs by alamar blue assay.
Data set [7] is described as follows: Resistance ratio of IC50 for human H69AR cells overexpressing MRP1 after 72 hrs s to IC50 for human H69 cells after 72 hrs.
A short description of data set [8]: Resistance ratio of IC50 for human MES-SA/Dx5 cells overexpressing MDR1 after 72 hrs to IC50 for human MESSA cells after 72 hrs. It is filed as functional. Summed up: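 Cytotoxicity compared in MDR1-overexpressing lines and their parental wild-type lines. 72 h exposure at 37 °C, viability by AlamarBlue, IC₅₀ at 50% growth inhibition. Resistance ratio = IC₅₀ in overexpressing line / IC₅₀ in parental line.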

Data set [9] is described as follows: Cytotoxicity against human MESSA cells after 72 hrs by alamar blue assay. It is filed as functional, cell-based. To be noted: MES-SA. Summed up:
as §1

For data set [10], the system named is NCI-H460. Kind of data set: Cytotoxicity against human H460 cells after 72 hrs by alamar blue assay in presence of 40 mg/ml HSA. The format is functional, cell-based. To be noted: NCI-H460, 72 h. Summed up: (§3)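 H460 cells seeded at 4 × 10³ per well and grown 24 h. Compounds then cocultured with cells for 72 h at 37 °C, with or without 40 mg/mL human serum albumin. Viability read by AlamarBlue; IC₅₀ = 50% growth inhibition. Ratio compares the IC₅₀ with HSA to the IC₅₀ without.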

The subject of data set [11] is NCI-H460. Kind of data set: Ratio IC50 for human H460 cells after 72 hrs in presence of 40 mg/ml HSA to IC50 for human H460 cells after 72 hrs. The format is functional. Summed up:
as §3

Data set [12] relates to HT-29. In words: Cytotoxicity against human HT-29 cells after 72 hrs by alamar blue assay. The format is functional, cell-based. The settings on record: HT-29, 72 h. Summed up:
as §1

Data set [13] concerns NCI-H69. In words: Cytotoxicity against human H69 cells after 72 hrs by alamar blue assay. It is filed as functional, cell-based. The settings on record: NCI-H69, 72 h. Summed up: as §1
In data set [14] the test system is PC-3. In words: Cytotoxicity against human PC3 cells after 72 hrs by alamar blue assay. It is filed as functional, cell-based. The settings on record: PC-3, 72 h. The procedure, abridged: as §1
Data set [15] in a line: Cytotoxicity against human MES-SA/Dx5 cells overexpressing MDR1 after 72 hrs by alamar blue assay. The format is functional, cell-based. To be noted: MES-SA/Dx5, 72 h. Summed up: as §1
Data set [16] concerns SK-MEL-2. Kind of data set: Cytotoxicity against human SK-MEL-2 cells after 72 hrs by alamar blue assay. The format is functional, cell-based. The settings on record: SK-MEL-2, 72 h. The procedure, abridged: as §1
Data set [17] deals with Malme-3M. Kind of data set: Cytotoxicity against human MALME-3M cells after 72 hrs by alamar blue assay. The format is functional, cell-based. The procedure, abridged:
as §1

For data set [18], the system named is IGROV-1. In words: Cytotoxicity against human IGROV1 cells after 72 hrs by alamar blue assay. The settings on record: IGROV-1, 72 h. It is filed as functional, cell-based. The procedure, abridged:
as §1

In data set [19] the test system is LNCaP. Kind of data set: Cytotoxicity against human LNCAP cells after 72 hrs by alamar blue assay. It is filed as functional, cell-based. Summed up: as §1
Data set [20] has as its system DU-145. Kind of data set: Cytotoxicity against human DU145 cells after 72 hrs by alamar blue assay. It is filed as functional, cell-based. To be noted: DU-145, 72 h. The procedure, abridged:
as §1

The subject of data set [21] is A-375. In words: Cytotoxicity against human A375 cells after 72 hrs by alamar blue assay. The format is functional, cell-based. To be noted: A-375, 72 h. Summed up:
as §1

The subject of data set [22] is NCI-H460. Kind of data set: Antitumor activity against human H460 cells xenografted in nu/nu mouse assessed as tumor growth delay at 2 mg/kg, po QD for 5 days followed by 2days without treatment for 2 weeks. The format is functional. The procedure, abridged: (§4)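 Nude mice (nu/nu), females, or males for the prostate model, 4-6 weeks old, implanted sc in the flank with tumor cells (H460 at 1 × 10⁶). Groups of 10 were randomized at 100-150 mm³. Dosing was oral gavage in 5% DMSO/5% Tween 80/1% CMC in water, QD 5 days on/2 off per cycle, for 2 cycles (H460, PC-3) or 4 cycles (HT29). Tumor volume (length × width²/2) and body weight were measured twice weekly.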
For orientation: In xenograft studies the graft and the host belong to different species.

Data set [23] relates to PC-3. In words: Antitumor activity against human PC3 cells xenografted in nu/nu mouse assessed as tumor growth inhibition at 2 mg/kg, po QD for 5 days followed by 2days without treatment for 2 weeks. It is filed as functional. Also on record: scale not given: the % may be the effect or the level left. Summed up:
as §4

The subject of data set [24] is HT-29. In words: Antitumor activity against human HT-29 cells xenografted in nu/nu mouse assessed as tumor growth delay at 2 mg/kg, po QD for 5 days.
Data set [25] relates to Mus musculus. Kind of data set: Toxicity in nu/nu mouse assessed as body weight loss at 2 mg/kg, po QD for 5 days followed by 4 days without treatment for 2 weeks. It is filed as organism-based. The settings on record: in vivo. On the set-up: dose 2 mg/kg, route oral.
For data set [26], the system named is HT-29. Kind of data set: Antitumor activity against human HT-29 cells xenografted in nu/nu mouse assessed as tumor growth inhibition at 2 mg/kg, po QD for 5 days. Also on record: scale not given: the % may be the effect or the level left.
The test system of data set [27] is NCI-H460. In words: Antitumor activity against human H460 cells xenografted in nu/nu mouse assessed as tumor growth inhibition at 2 mg/kg, po QD for 5 days followed by 2days without treatment for 2 weeks. Also on record: scale not given: the % may be the effect or the level left. The format is functional. The procedure, abridged: as §4
The subject of data set [28] is Mus musculus. Kind of data set: Toxicity in nu/nu mouse assessed as body weight loss at 2 mg/kg, po QD for 5 days followed by 2 days without treatment for 2 weeks. On the set-up: dose 2 mg/kg, route oral. The format is organism-based. To be noted: in vivo. Summed up:
as §4

Data set [29] concerns PC-3. Kind of data set: Antitumor activity against human PC3 cells xenografted in nu/nu mouse assessed as tumor growth delay at 2 mg/kg, po QD for 5 days followed by 2days without treatment for 2 weeks. It is filed as functional. The procedure, abridged: as §4

In general, IC50 refers to the concentration at which inhibition is half-maximal. Consider `CCc1c2c(nc3ccccc13)-c1c3c(c(CO)c(=O)n1C2)[C@@](O)(CC)C(=O)N3`, for which the IC50 in data set [1] was > 10 µM.

The term IC90 denotes the concentration needed for an effect of 90%. For the compound `CC[C@@]1(O)C(=O)OCc2c1cc1n(c2=O)Cc2cc3c(N)cccc3nc2-1` [9-AMINOCAMPTOTHECIN], the selectivity ratio in data set [2] came to 75; in data set [4] it was 88. The IC50 was 0.001 µM in data set [3] and 0.09 µM in data set [5]. In addition, it took 0.008 µM to reach the 90% level in [3] (IC90).

Regarding `CC[C@@]1(O)C(=O)OCc2c1cc1n(c2=O)Cc2cc3ccccc3nc2-1` [CAMPTOTHECIN], the IC50 is > 0.3 µM in data set [6]; 0.013 µM in [1]; 0.057 µM in data set [9]; > 1 µM in data set [10]; 0.26 µM in data set [12]; 0.001 µM in data set [13]. Besides, the IC50 in [14] was 0.012 µM; in data set [15], 0.052 µM. For the same compound, the results for the Ratio in data set [7], in data set [8] and in data set [11] were >250, 1 and >77, respectively.

On to `CCc1c2c(nc3ccc(OC(=O)N4CCC(N5CCCCC5)CC4)cc13)-c1cc3c(c(=O)n1C2)COC(=O)[C@]3(O)CC` [IRINOTECAN], for which the IC50 in data set [6] is 0.25 µM; in data set [16] it was 0.1 µM; in [1], 0.015 µM; in data set [17], 0.2 µM; in [9], 0.01 µM; in data set [10], 0.027 µM. In addition, the IC50 in data set [12] was determined as 0.22 µM; in data set [18] it was 0.03 µM; in [13] it was 0.022 µM; in data set [14] it was 0.004 µM; in data set [3] it was 0.001 µM; in [19], 0.009 µM. For the same compound, the IC50 worked out at 0.2 µM in [20], 0.022 µM in data set [15], 0.11 µM in data set [5] and 0.004 µM in [21]. Besides, the Ratio in data set [7] is recorded as 11; in [8], 2; in [11], 2. Further, the results for the selectivity ratio in data set [2] and in data set [4] were 85 and 100, respectively. In addition, in [3], the 90% effect level (IC90) was put at 0.008 µM.

Turning to `CC[C@@]1(O)C(=O)OCc2c1cc1n(c2=O)Cc2cc3c(CN(C)C)c(O)ccc3nc2-1` [TOPOTECAN], the IC50 in data set [6] was > 0.3 µM; in data set [16] it was 0.14 µM; in data set [1], 0.045 µM; in [17], 1 µM; in [9], 0.004 µM; in data set [10] it was 0.11 µM. The IC50 in data set [12] is > 1 µM; in data set [18], 0.16 µM; in data set [13], 0.006 µM; in data set [14] it was 0.045 µM; in [3], 0.008 µM; in data set [19], 0.009 µM. Besides, the IC50 in data set [20] is 1 µM; in data set [15], 0.033 µM; in [5], 0.13 µM; in data set [21] it was 0.013 µM. For the same compound, the Ratio in [7] was >47; in data set [8], 8; in [11], 2. Moreover, the selectivity ratio in data set [2] worked out at 16; in data set [4], 14. Also, the Time in [22] turned out to be 5 days; in data set [24] it was 16 days; in data set [29] it was 21 days. The Activity in data set [23] was 79%; in data set [25] it was 0% and 1%; in [26], 70%; in [27], 46%; in data set [28], 9%. In data set [3], this compound returned an IC90 of 0.05 µM.

Source of the values: ChEMBL document CHEMBL1687926, “14-Aminocamptothecins: their synthesis, preclinical activity, and potential use for cancer treatment” (J Med Chem, 2011).
